Screens: PubChem, Broad Institute
Compounds with a hit are over-represented: about 2.7% of the library has one in this group of screens.
CFTR F508del cor = F508del CFTR correction, initial screen, CFBE line, single point; CFBE cells, YFP halide quenching; stimulated with forskolin plus potentiator P3; % fluorescence drop versus neutral controls; activity (quench increase), % at 7.58 µM; 350,000 tested, 0.36% active; AID 720511, 2013;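 active means mean added fluorescence quench of at least 8% versus neutral control, with both replicates also reaching 8%; inconclusive means only one of the mean or replicate conditions met; inactive means mean below 8% and not both replicates reaching 8%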;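 further: cells transiently co-express mutant CFTR-F508del with the halide-sensitive YFP; corrector assay measuring rescue of mutant channel to the surface after 24 h compound exposure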
FGF22 binding-1 = binders of human FGF22 protein, primary screen, FGF22 synaptogenesis inhibitor project, biophysical, thermal shift, single point; activity (Tm shift, normalised), % at 9.99 µM; recombinant FGF22 thermal shift, SYPRO orange fluorescence; percent of sucrose octasulfate shift, DMSO zero; Fibroblast growth factor 22 (Homo sapiens), Q9HCT0; 340,000 tested, 1.5% active; AID 651658, 2012;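 active means mean Tm shift, scaled 0 neutral to 100 positive control, at about 1.3% or above, every replicate too, limit read from the data; inconclusive means no clear call, values can overlap the other calls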
E-sel inducer = E-selectin induction in HUVECs, primary screen, imaging, HUVEC, immunofluorescence imaging, single point; P16581; normalized: neutral wells 0, TNF-alpha wells 100; activation, % at 7.58 µM; 260,000 tested, 0.37% active; AID 686992, 2013;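 active means mean E-selectin-positive cell signal at least 10% of the positive control, reached in at least 60% of replicates, without over 20% cell loss; inconclusive means no rule given, readout overlaps actives, possibly toxicity-flagged; inactive means the rest, including those meeting only one limit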
Target sequence (P16581 whole entry, looked up): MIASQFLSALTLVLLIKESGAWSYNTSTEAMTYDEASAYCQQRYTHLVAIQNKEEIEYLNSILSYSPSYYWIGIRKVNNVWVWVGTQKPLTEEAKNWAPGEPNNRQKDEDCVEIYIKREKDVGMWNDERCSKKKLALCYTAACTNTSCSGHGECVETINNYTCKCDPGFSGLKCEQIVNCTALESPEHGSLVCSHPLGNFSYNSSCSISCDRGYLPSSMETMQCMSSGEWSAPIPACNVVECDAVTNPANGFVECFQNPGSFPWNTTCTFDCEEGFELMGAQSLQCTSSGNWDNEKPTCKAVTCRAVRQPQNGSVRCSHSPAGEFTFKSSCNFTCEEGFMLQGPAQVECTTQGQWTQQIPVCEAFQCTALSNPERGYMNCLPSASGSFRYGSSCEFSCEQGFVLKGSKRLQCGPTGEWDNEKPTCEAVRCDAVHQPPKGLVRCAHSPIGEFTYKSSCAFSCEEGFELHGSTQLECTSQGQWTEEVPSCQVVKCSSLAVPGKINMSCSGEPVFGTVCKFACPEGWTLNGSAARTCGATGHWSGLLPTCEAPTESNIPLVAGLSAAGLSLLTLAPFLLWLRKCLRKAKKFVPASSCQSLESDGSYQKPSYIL
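Test system: HUVEC; input: 3,000 HUVEC/well; measured by: immunofluorescence imaging; read-out: % PE-positive cells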
HIV Env fusion = inhibitors of HIV-1 Env-driven cell-cell fusion, primary screen, HeLa-JRFL effector, CEM21 target cells, luciferase | 360,000 tested, 1.1% active | AID 651610, 2012 | inhibition, % at 12.3 µM;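 active means mean replicate inhibition score of at least 50 and every replicate individually at or above 50; inconclusive means only one of the two criteria met; inactive means mean below 50 and not all replicates reaching 50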
S100A4 inh HTS = inhibitors of S100A4-myosin IIA peptide binding, primary screen, biochemical, fluorescence polarization, TAMRA-MyoIIA peptide | AID 652163, 2013 | 360,000 tested, 0.14% active | Protein S100-A4 (Homo sapiens), P26447 | inhibition, % at 10.7 µM;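 active means mean inhibition of at least 70% across replicates, with every replicate also reaching that level; inconclusive means mean inhibition reaches 70% but some replicates fall short; inactive means mean inhibition below 70%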
Target sequence (P26447 whole entry, looked up): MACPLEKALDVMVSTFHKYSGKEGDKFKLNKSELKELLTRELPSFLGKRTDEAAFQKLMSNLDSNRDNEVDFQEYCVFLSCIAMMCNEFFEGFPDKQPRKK
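Material: S100A4 monomer protein / Buffer or medium: 50 mM HEPES pH 7.2, 10 mM CaCl2, 100 mM KCl / Times: 5 min incubation before reading / Benchmarks: neutral control DMSO, positive control TFP / Reagent: labelled myosin peptide probe, 5 nM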
FGF22 binding-2 = binders of human FGF22 protein, dose response, FGF22 synaptogenesis inhibitor project, biophysical, thermal shift, cherry-pick retest; thermal shift activity, °C (ΔTm) at 38 µM; shares compounds with FGF22 binding-1; AID 720646, 2013; 1,000 tested, 2% active; recombinant FGF22 thermal shift, SYPRO orange fluorescence;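 active means fitted rise in melting shift crosses a set limit at or below the top valid dose tested; inconclusive means flat fit at mid-level activity, or a poor quality fit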
FGF22 TSA DP = binders of human FGF22 protein, dose response, FGF22 synaptogenesis inhibitor project, biophysical, thermal shift, dry powder. shares compounds with FGF22 binding-1. Thermal shift assay, SYPRO orange, melting temperature shift. Tm shift (activity), % at 38 µM. 50 tested, under 10 active. AID 743017, 2013;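 active means compounds whose fitted dose curve of melting temperature shift rises past a set threshold within the tested doses; inconclusive means flat curve at moderate activity, or poor curve fit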
SYPRO no-protein = compound-only thermal shift signal without protein, dose response, artefact control for FGF22 binder project, biochemical, cherry-picked samples, RT-PCR instrument; shares compounds with FGF22 binding-1; compound-only SYPRO orange thermal shift counter-screen, no protein; AC50, µM (titrated, usually from 38 µM); 1,000 tested, 2% active; AID 743019, 2013;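 active means rising signal whose fitted curve reaches the 0.54 level within the top valid dose, showing a melting point, actives reach about 13 µM in these data; inactive means the rest, including activity in the opposite direction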; further: value is where the raw curve crosses a fixed level and not half-maximal
A number is an active result; n = inactive; u = inconclusive; x = not tested or not shown; ! = not active in a repeat.

SMILES	CFTR F508del cor	FGF22 binding-1	E-sel inducer	HIV Env fusion	S100A4 inh HTS	FGF22 binding-2	SYPRO no-protein	others
O=C(NC1CC1)c1cccc(NC(=O)c2cnn(-c3ccccc3)n2)c1	n	1.4	n	x	n	n	n
CC(=O)NC(c1cccc([N+](=O)[O-])c1)c1ccc2cccnc2c1O (stereo not given)	n	n	x	n	n	x	x
O=C(CCCc1ccccn1)c1cccc2ccccc12	n	n	n	n	n	x	x
O=[N+]([O-])c1cccc(S(=O)(=O)Nc2ccc(S(=O)(=O)Nc3nccs3)cc2)c1	n	1.6	n	n	n	n	n
Cc1ccc(S(=O)(=O)N[C@@H]2CC[C@@H](CCNS(=O)(=O)Cc3ccccc3)O[C@H]2CO)cc1	n	n	n	n	n	x	x
Cc1cc(C(=O)Nc2cccc3c2O[C@@H](CN(C)C(=O)NC2CCCCC2)[C@@H](C)CN([C@H](C)CO)C3=O)n(C)n1	n	31.9	n	n	n	n	n
CCCN(C)C[C@@H]1OCCCC[C@@H](C)Oc2ccc(NS(C)(=O)=O)cc2C(=O)N([C@H](C)CO)C[C@H]1C	n	n	n	n	n	x	x
O=C(c1ccncc1)N1CC(=O)N2[C@H](CO)[C@H](c3ccc(-c4ccccc4F)cc3)[C@H]2C1	n	x	n	x	n	x	x
CO[C@H]1CN(C)C(=O)c2ccc(NS(C)(=O)=O)cc2OC[C@@H](C)N(CC2CCCCC2)C[C@H]1C	n	n	n	n	x	x	x
C[C@@H]1CN([C@@H](C)CO)S(=O)(=O)c2ccc(C#Cc3ccccc3F)cc2O[C@@H]1CN(C)C(=O)c1ccc2c(c1)OCO2	n	n	n	n	n	x	x
COc1cccc(CNC(=O)[C@H]2[C@H](CO)[C@H]3Cn4c(cccc4=O)[C@@H]2N3C(=O)C2CCCCC2)c1	x	n	n	n	n	x	x
O=C(NCC[C@H]1CC[C@@H](NC(=O)C2CCOCC2)[C@H](CO)O1)Nc1ccc(Cl)cc1	n	1.7	n	n	n	n	n
COc1ccccc1C(=O)NCC(=O)N/N=C/c1ccc2c(c1)OCO2	n	n	n	n	n	x	x
Cc1noc(C)c1S(=O)(=O)N(C)C[C@H]1Oc2ccc(NC(=O)C3CC3)cc2CC(=O)N([C@@H](C)CO)C[C@@H]1C	n	n	u	n	n	x	x
O=C1Cc2ccccc2C(=O)N1c1cccc(Cl)c1	n	2.2	x	n	n	n	n
CN(C)c1ccc2c(c1)[C@@H]1C[C@H](CC(=O)NCc3ccccc3F)O[C@H](CO)[C@@H]1O2	x	x	n	x	x	x	x
CN(C)CC(=O)Nc1ccc2c(c1)[C@@H]1C[C@H](CC(=O)N(C)C)O[C@@H](CO)[C@@H]1O2	n	2.3	n	x	n	n	n
CC(C)C#Cc1ccc([C@@H]2[C@@H](CO)N3C(=O)CN(C(=O)C4CCCCC4)C[C@@H]23)cc1	n	1.3	n	x	n	n	n
COc1ccc(CN(C)C[C@H]2OCCCC[C@@H](C)Oc3ccc(NS(=O)(=O)c4ccccc4)cc3C(=O)N([C@@H](C)CO)C[C@H]2C)cc1	n	n	n	n	n	x	x
COc1ccc2c3c(n(C)c2c1)[C@H](CO)N(C(=O)CN1CCOCC1)CC31CCN(C)CC1	n	x	n	x	x	x	x
Nc1[nH]c(C(=O)c2ccccc2)c(-c2ccccc2Br)c1C(=O)NCCc1c[nH]c2ccccc12	n	n	n	n	n	x	x
CC(=O)N1CC2(C1)[C@H](c1ccc(-c3ccc(C#N)cc3)cc1)[C@H](CO)N2CCC(F)(F)F	n	n	n	x	n	x	x
O=C(Nc1ccc2oc(-c3ccccc3)nc2c1)c1cc(-n2cnnc2)ccc1Cl	n	n	u	n	n	x	x
CS(=O)(=O)Nc1ccc2c(c1)[C@@H]1C[C@H](CC(=O)NCCc3ccccc3)O[C@@H](CO)[C@@H]1O2	n	1.4	n	n	n	n	n
O=c1ccc2nc3ccccc3sc-2c1	n	1.7	n	n	n	n	n
SMILES	CFTR F508del cor	FGF22 binding-1	E-sel inducer	HIV Env fusion	S100A4 inh HTS	FGF22 binding-2	SYPRO no-protein	others
COc1ccc(NC(=O)CN(c2ccc(C(C)C)cc2)S(=O)(=O)c2c(C)noc2C)cc1OC	n	12.6	x	n	n	n	n
O=C(Nc1ccccc1)C1C(c2ccccc2)C1(Cl)Cl (stereo not given)	n	n	n	n	n	x	x
O=C(Nc1ccc(Cl)cc1)N[C@H]1CC[C@H](CCNC(=O)c2cc(Cl)cc(Cl)c2)O[C@@H]1CO	n	2.5	n	x	n	n	n
COc1ccc2oc(C(=O)OCC(=O)N3CC(C)CC(C)C3)c(C)c2c1 (stereo not given)	n	n	n	n	n	x	x
COCC(=O)Nc1ccc2c(c1)[C@H]1C[C@@H](CC(=O)NCc3ccccn3)O[C@H](CO)[C@H]1O2	n	1.3	n	n	n	n	n
O=C(Nc1ccccc1)c1cccc(N2C(=O)C3C4C=CC(C5CC45)C3C2=O)c1 (stereo not given)	n	n	n	n	n	x	x
O=C(O)C[C@@H]1C[C@H]2c3cc(NC(=O)Nc4ccc(C(F)(F)F)cc4)ccc3O[C@H]2[C@@H](CO)O1	n	23.3	n	n	n	n	n
O=S(=O)(NCc1ccccn1)c1cc(Cl)ccc1Cl	n	n	x	n	n	x	x
COCOCCn1cc(CN2CCS(=O)(=O)N(Cc3ccc(-c4ccc(OC)nc4)cc3)C(C)C2=O)nn1 (stereo not given)	n	n	n	n	n	x	x
CC(C)C#Cc1ccc([C@H]2[C@@H](CO)N3C(=O)CN(C(=O)C4CCCCC4)C[C@@H]23)cc1	n	1.9	n	x	n	n	n
CN(C)C(=O)c1cccc(-c2ccc3n(c2=O)C[C@H]2[C@H](CO)[C@@H](C(=O)NCC4CC4)N[C@@H]32)c1	x	n	n	n	n	x	x
COc1ccc(-c2nc(-c3ccc(O)cc3O)cs2)cc1OC	n	2.5	n	n	n	n	n	FGF22 TSA DP=n
CC(C)c1ccc(NC(=O)Nc2nnc([C@H]3C[C@H](O)[C@@H](CO)O3)s2)cc1	n	26.0	n	n	n	n	n
